Activity calls are given as the source filed them. The rule behind the calls is not given here.
Legend:
Splenocyte [1] = test: Inhibition of IFN-gamma secretion in BALB/c mouse splenocytes at 60 uM after 72 hrs by ELISA; format: functional
In short: (§1)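 Splenocytes from BALB/c mouse spleens, red cells lysed with Tris–NH4Cl pH 7.2, in RPMI-1640 with 10% newborn calf serum; 5 × 10^5 cells per well. Cells pretreated 4 h with 10 µg/mL concanavalin A (type IV), then given compound and held 72 h at 37 °C, 5% CO2. IFN-γ or IL-4 in the supernatant measured by mouse cytokine ELISA, quantified from a standard curve (15.63–500 pg/mL).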

Splenocyte [2] = test: Inhibition of IL4-secretion in BALB/c mouse splenocytes at 60 uM after 72 hrs by ELISA; format: functional; in short: as §1
[3] = Inhibition of alpha glucosidase
In short: (§2)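 Enzyme added to substrate (0.4–5 mM) in 25 mM phosphate and nitrate buffer, with or without iminosugar at various concentrations. Substrates were p-nitrophenyl glycosides; β-galactosidase used o-nitrophenyl β-galactoside.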

[4] = Inhibition of beta glucosidase; in short: as §2
[5] = Inhibition of alpha mannosidase; in short: as §2
[6] = target: T1, Beta-mannosidase (Homo sapiens) (UniProt O00462); test: Inhibition of beta-mannosidase; in short: as §2
T1 sequence (whole entry): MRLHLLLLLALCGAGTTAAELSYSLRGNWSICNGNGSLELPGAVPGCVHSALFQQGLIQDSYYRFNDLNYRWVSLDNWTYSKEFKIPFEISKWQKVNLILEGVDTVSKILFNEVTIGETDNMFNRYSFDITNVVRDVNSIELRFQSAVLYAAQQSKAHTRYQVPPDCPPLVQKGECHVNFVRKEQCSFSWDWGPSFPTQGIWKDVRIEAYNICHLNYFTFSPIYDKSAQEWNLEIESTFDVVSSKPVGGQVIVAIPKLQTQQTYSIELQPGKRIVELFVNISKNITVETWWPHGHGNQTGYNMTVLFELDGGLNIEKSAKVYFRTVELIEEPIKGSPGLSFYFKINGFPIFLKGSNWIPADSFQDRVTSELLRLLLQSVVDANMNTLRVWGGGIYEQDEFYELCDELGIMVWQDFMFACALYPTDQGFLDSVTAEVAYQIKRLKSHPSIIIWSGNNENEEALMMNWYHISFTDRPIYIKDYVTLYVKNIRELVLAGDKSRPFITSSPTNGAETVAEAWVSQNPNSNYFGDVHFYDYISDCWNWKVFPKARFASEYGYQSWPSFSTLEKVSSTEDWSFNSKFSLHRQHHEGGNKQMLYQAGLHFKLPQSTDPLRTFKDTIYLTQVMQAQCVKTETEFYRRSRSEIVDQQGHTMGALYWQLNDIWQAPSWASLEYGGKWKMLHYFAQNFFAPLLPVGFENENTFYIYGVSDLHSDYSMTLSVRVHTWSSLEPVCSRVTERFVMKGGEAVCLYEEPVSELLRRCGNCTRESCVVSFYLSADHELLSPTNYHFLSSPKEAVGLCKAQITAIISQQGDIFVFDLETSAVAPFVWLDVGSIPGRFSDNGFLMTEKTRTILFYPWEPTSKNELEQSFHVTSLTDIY

[7] = Inhibition of alpha galactosidase; in short: as §2
[8] = Inhibition of beta galactosidase; in short: as §2
[9] = Inhibition of alpha-L-fucosidase; in short: as §2
[10] = Inhibition of concanavalin A-induced BALB/c mouse splenocyte proliferation at 30 uM by MTT assay; format: functional
In short: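 Mouse splenocytes stimulated with concanavalin A; proliferation read by MTT assay as the mitochondrial dehydrogenase activity of surviving cells, with compound at 30 µM.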

Row | SMILES | inhibition at 60 µM (Splenocyte [1]) | inhibition at 60 µM (Splenocyte [2]) | Activity [3] | Activity [4] | Activity [5] | Activity [6] | Activity [7] | Activity [8] | Activity [9] | inhibition at 30 µM [10] | IC50 [4] | IC50 [3] | IC50 [5] | IC50 [7] | IC50 [9]
1 | COCCN1C[C@H](O)[C@@H](O)[C@H](O)[C@H]1C | 16% | 58.8% | inactive | inactive | inactive | inactive | inactive | inactive |  |  |  |  |  |  | 
2 | C[C@@H]1[C@@H](O)[C@H](O)[C@@H](O)CN1CCN | 41% | 64% |  | inactive | inactive | inactive | inactive | inactive | inactive |  |  |  |  |  | 
3 | CCCCCCCCCCN1C[C@H](O)[C@@H](O)[C@H](O)[C@H]1C | 61% | 90% | inactive |  |  | inactive | inactive | inactive | inactive | 48.3% |  |  |  |  | 
4 | CC(=O)NCCN1C[C@H](O)[C@@H](O)[C@H](O)[C@H]1C | 9% | 59.7% |  |  | inactive | inactive | inactive |  | inactive |  | > 2000 µM |  |  |  | 
5 | C[C@H]1NC[C@H](O)[C@@H](O)[C@@H]1O | 9% | 58% |  | inactive | inactive | inactive | inactive | inactive |  |  |  |  |  |  | 
6 | C[C@@H]1[C@@H](O)[C@H](O)[C@@H](O)CN1CCO | 29% | 57% | inactive |  | inactive | inactive | inactive | inactive |  |  | 34 µM |  |  |  | 
7 | CCCCN1C[C@H](O)[C@@H](O)[C@H](O)[C@H]1C | 55.5% | 44% |  |  |  | inactive |  |  |  |  | 540 µM | 77 µM | 2000 µM | 234 µM | 3000 µM
8 | C[C@@H]1[C@@H](O)[C@H](O)[C@@H](O)CN1C1CCCCC1 | 9.1% | 57% |  | inactive | inactive | inactive | inactive | inactive |  |  |  |  |  |  | 
9 | OC[C@H]1NC[C@H](O)[C@@H](O)[C@@H]1O [DUVOGLUSTAT] |  |  |  |  |  |  |  |  |  | 15.6% |  |  |  |  | 

— ChEMBL document CHEMBL1141557, “An expeditious one-pot synthesis of 1,6-dideoxy-N-alkylated nojirimycin derivatives and their inhibitory effects on the secretion of IFN-gamma and IL-4” (Bioorg Med Chem, 2008)
